Screening data as filed in PubChem.
An excerpt weighted towards active compounds, which were near 3.4% of everything screened.
ROMK mod: ROMK potassium channel modulators, primary screen, cell-based, thallium flux, MLSMR library | ATP-sensitive inward rectifier potassium channel 1 (Homo sapiens), P48048 | Tet-inducible ROMK, thallium flux fluorescence; actives lie on both sides | B-score at 10 µM | 130,000 compounds, 2% hits;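 active means signal ratio slope over the read window, or its plate-corrected B-score, at least 3 SD from the plate mean, either direction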;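 further: B-score of the F/F0 ratio slope over 7 to 12 s after thallium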
KCC2 mod: KCC2 cotransporter modulators, thallium flux, primary screen, cell-based, HEK293 KCC2, FluoZin-2 fluorescence, MLSMR; 190,000 compounds, 2.2% hits; B-score of Tl+ flux slope (higher = more flux/activation; lower = inhibition) at 10 µM; KCC2 cells, thallium flux FluoZin-2 fluorescence; Solute carrier family 12 member 5 (Homo sapiens), Q9H2X9;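 active means thallium flux slope and its plate-corrected score both differing from the plate sample mean at a set confidence after two filtering rounds, in either direction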;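 further: slope of fluorescence scaled to starting intensity during 10 to 20 s after thallium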
PKD1 inh: inhibitors of human PKD1 kinase, biochemical, fluorescence polarization; PKD1 kinase fluorescence polarization assay; AID 797, 2007; 200,000 compounds, 0.056% hits; inhibition, % (test concentration not listed); in the data active means inhibition above about 50%
Mdm2 ligase inh: MDM2-luciferase reporter signal enhancers, primary screen, MDM2 E3 ligase inhibitor project, cell-based, luminescence, 1536-well. cell-based MDM2 ubiquitination luciferase reporter, 2 h; 0 = plate control, 100 = twice control, blank-subtracted. E3 ubiquitin-protein ligase Mdm2 (Homo sapiens), Q00987. 210,000 compounds, 0.11% hits. AID 1230, 2008. signal enhancement, % at 5 µM;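 active means signal enhancement of 30% or more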;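 further: luminescence tracks abundance of the self-degrading MDM2-luciferase fusion protein; higher signal means inhibition of MDM2 E3 ligase activity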
Target sequence (Q00987 whole entry, looked up, the tested form may be a part): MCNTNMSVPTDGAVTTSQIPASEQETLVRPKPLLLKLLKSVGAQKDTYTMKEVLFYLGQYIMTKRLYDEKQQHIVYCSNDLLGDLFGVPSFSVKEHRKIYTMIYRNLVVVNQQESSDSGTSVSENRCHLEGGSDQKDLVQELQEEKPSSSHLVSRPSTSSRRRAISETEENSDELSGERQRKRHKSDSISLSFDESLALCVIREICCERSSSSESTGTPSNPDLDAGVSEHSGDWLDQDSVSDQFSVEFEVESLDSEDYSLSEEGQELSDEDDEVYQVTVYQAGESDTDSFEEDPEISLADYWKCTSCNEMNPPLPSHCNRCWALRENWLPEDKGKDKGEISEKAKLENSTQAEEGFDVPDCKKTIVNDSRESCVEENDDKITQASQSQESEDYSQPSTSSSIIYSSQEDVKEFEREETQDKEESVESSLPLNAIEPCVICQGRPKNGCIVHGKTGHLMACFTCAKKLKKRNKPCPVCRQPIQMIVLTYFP
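system = mammalian cells stably expressing self-ubiquitinating, self-degrading MDM2 E3–luciferase fusion | quantity = 2000 cells per well seeded | incubation = 4 h cell settling then 2 h compound exposure, 37 °C | signal = SteadyLite luminescence, 15 min reagent step | benchmarks = plate control and blank wells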
p97 inhibitor: inhibitors of human p97 ATPase, primary screen, biochemical. AID 1481, 2009. Transitional endoplasmic reticulum ATPase (Homo sapiens), P55072. inhibition, % at 8 µM. recombinant p97 ATPase, Kinase-Glo ATP luminescence, 3 h. 220,000 compounds, 0.42% hits; in the data active means inhibition above about 15%;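 further: 0% = DMSO vehicle and 100% = wells lacking enzyme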
DTT redox prof: compounds producing H2O2 with reducing agent – biochemical, NIH compound library profiling, artefact control for MLSCN library redox annotation, primary screen; activation, % at 10 µM; DTT-dependent redox cycling H2O2, phenol red/HRP absorbance; 100% = 100 µM peroxide control, 0% = buffer; 200,000 compounds, 0.03% hits;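 active means activation of at least 50% relative to the plate's high and low controls in the primary single-dose screen; inactive means activation below 50%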;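 further: compound incubated with DTT at 0.8 mM final as the reducing agent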
ROMK retest: ROMK channel modulator hit retest, confirmation, cell-based, thallium flux, duplicate, resupplied hits; shares compounds with ROMK mod; fluorescence ratio; hits give low values; normalized thallium flux (F/F0 slope) at 10 µM; 3,000 compounds, 54% hits; AID 1917, 2009;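 active means Flux at 10 µM at least 3 SD below or above vehicle control mean in one or both replicates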
Active calls of the source: *; ? = inconclusive; · = no result given.

SMILES	ROMK mod	KCC2 mod	PKD1 inh	Mdm2 ligase inh	p97 inhibitor	DTT redox prof	ROMK retest
CC1CCCCC1NCC(=O)Nc1ccccc1-c1ccccc1 (stereo not given)	·	-0.638	-3.7	7.6	-8.1	-0.6	·
C=CCN(C(=O)CCC(=O)Nc1cc(C)on1)C(C(=O)NC1CCCC1)c1cccnc1 (stereo not given)	-0.473	-0.367	-4.3	-15.9	-8.5	-0.6	·
NC(=O)C1CCN(CC(=O)Nc2ccccc2Sc2ccccc2)CC1	·	1.77	13.3	-0.8	1.2	0.3	0.0678*
CCOC(=O)c1[nH]c2ccc(OC)cc2c1NC(=O)OC	·	-0.0212	-5.8	-9.7	3.1	2.8	?
Cc1c(CN2CCC(CO)(CC3CCCCO3)CC2)cnn1C (stereo not given)	0.0749	-0.702	-5.0	-3.2	-1.9	-1.1	·
O=C(Nc1nccs1)c1cc(Cl)nc2ccccc12	·	0.71	·	-8.8	9.6	·	0.0779
O=C(C1CCCN(S(=O)(=O)c2cccnc2)C1)N1CCN(c2ccccn2)CC1 (stereo not given)	·	-1.32	-8.7	-7.0	-5.2	-0.9	·
COCCOc1cc(N(CC(=O)N(C)C)S(=O)(=O)c2ccccc2)c(Cl)cc1Cl	0.181	0.0224	-2.9	-25.9	-2.9	0.5	·
CCOC(=O)c1ccc(S(=O)(=O)NC2CCCCCCC2)n1C	·	0.175	-1.7	-1.8	-1.5	0.2	·
Cc1csc(SCC(=O)NCCc2ccc(Cl)cc2)n1	·	-0.092	-2.4	-8.9	4.8	·	·
COc1ccccc1C(=O)NC(=S)N1CCCc2ccccc21	·	·	-3.8	-34.1	4.2	0.7	·
O=C(/C=C/c1ccc(F)cc1)N1CCCc2ccccc21	-2.36*	-2.06	-6.5	-11.9	0.3	0.3	?
O=C(Cc1ccccc1)c1c[nH]c(C(=O)NCCCN2CCOCC2)c1	-0.914	-2.5	-1.9	-11.5	5.5	-0.8	·
Cc1nc2ccccn2c1-c1ccnc(=S)[nH]1	·	0.939	·	-25.0	8.9	·	·
Cc1ccc(Cl)cc1N1CCN(CC(=O)Nc2ccc(CN3CCCCC3)cc2)CC1	-4.64*	-0.689	1.5	-7.0	-6.9	2.0	0.0541*
Cc1cc(Sc2ncnc(N)c2[N+](=O)[O-])ncn1	-0.967*	-1.27	-5.5	-13.3	4.9	0.3	0.0779
Cc1c(Cl)cccc1NC(=S)NCC(C)C	0.589	1.03	-4.0	-4.9	-1.4	0.7	·
N=C1/C(=C\c2ccc(-c3cccc(C(=O)O)c3)o2)C(=O)N=C2SC=C(c3ccccc3)N12	·	-1.64	·	-10.2	9.0	·	0.0588*
CC(C)OC(=O)c1cc2c(ccn2-c2ccc(F)cc2)n1CC(=O)N1CCN(C(=O)c2ccco2)CC1	·	·	·	·	5.7	·	·
CCOc1ccc(OCC)c(NC(=O)CN(C)S(=O)(=O)c2cnc[nH]2)c1	·	-0.448	-6.1	-6.0	2.6	1.6	·
O=C(CCN1C(=O)c2ccccc2C1=O)C1=NN[C@@H]2C(=O)N(c3cccc(Cl)c3)C(=O)[C@H]12	-0.0313	-0.0179	-15.6	-8.7	-1.0	-0.9	·
CCN(CC(=O)Nc1cc(OC)ccc1OC)Cc1nc2ccccc2c(=O)[nH]1	2.77*	-0.0268	-11.1	1.7	2.6	-0.4	0.0696
COC(=O)c1ccc(Cn2cnc3c(cnn3-c3ccc(C)c(C)c3)c2=O)o1	-0.751	0.669	-4.7	2.7	-4.7	-0.8	·
Cc1nn(CC(O)COc2ccc3c(c2)CCC3)c(C)c1C (stereo not given)	-3.7*	·	3.6	-3.8	-2.4	-2.3	0.0663*
